Compounds with a hit are over-represented: about 2.2% of the library has one in this group of screens.
SMARCA2 act = SMARCA2 function activation, primary screen; MG213 cells, MMTV-luciferase reporter, dexamethasone, overnight; activation, % at 9.1 µM; actives 1% (n = 370,000); in the data active means activation above about 7.8%
GalR3 antag = antagonists of human GalR3; O60755; actives 0.44% (n = 360,000); HEK293 GalR3-CNG cAMP membrane potential fluorescence; galR3 body fused to GalR1 C-terminus; inhibition, % at 3 µM;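 active means inhibition above the screen-wide average plus 3 SD, cut at about 13% in these data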;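 further: forskolin and galanin both at EC90 stimulate the cells; cAMP rise reported by CNG channel membrane potential dye signal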
Target sequence (O60755 1-299 limits assumed): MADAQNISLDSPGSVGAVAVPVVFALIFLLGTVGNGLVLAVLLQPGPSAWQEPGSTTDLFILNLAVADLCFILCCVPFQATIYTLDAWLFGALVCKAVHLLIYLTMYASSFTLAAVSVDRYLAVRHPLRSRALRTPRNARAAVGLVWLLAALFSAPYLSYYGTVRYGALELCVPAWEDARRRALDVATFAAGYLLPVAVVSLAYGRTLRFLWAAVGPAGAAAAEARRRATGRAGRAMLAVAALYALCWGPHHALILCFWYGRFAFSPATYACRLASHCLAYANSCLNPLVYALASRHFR
NR2E3 ag-1 = human photoreceptor-specific nuclear receptor agonism | CHO-S Gal4-NCOR/VP16-NR2E3 two-hybrid, luciferase | inhibition of corepressor binding, % at 3.98 µM | actives 0.35% (n = 360,000) | AID 602229;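 active means inhibition above the mean of all tested compounds plus 3 SD, cut at about 70% in these data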;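 further: higher means lower luciferase signal from less NR2E3 corepressor binding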
NR2F2 inh = blocks human COUP-TFII nuclear receptor; P24468; HEK293T NGFI-A luciferase reporter, luminescence; inhibition, % at 8.6 µM; actives 0.7% (n = 370,000); AID 686940;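 active means inhibition above a per-plate cutoff, mean inhibition of test wells between control levels plus 3 SD, cut at about 38% in these data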;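 further: cells cotransfected with COUP-TFII expression vector driving the NGFI-A reporter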
NR2E3 ag-2 = NR2E3 (human) agonism. Q9Y5X4. GST-NR2E3/biotin-RetCOR TR-FRET, 1536-well. actives 0.12% (n = 320,000). inhibition of corepressor binding, % at 4.78 µM. AID 2300;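 active means percent inhibition above the cutoff of mean plus 3 SD of all tested compounds, set per screening campaign, cut at about 20% in these data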
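Material: NR2E3–RetCOR corepressor complex | Quantity: 1.35 nM GST-tagged NR2E3 final | Schedule: 5 h at 4 °C | Replication: Singlicate compound wells | Reagent: RetCOR corepressor, biotinylated, 7 nM | Controls: Biotin wells as high control, 0.6% DMSO wells as low control | Signal: TR-FRET, Eu(K)-anti-GST donor, streptavidin-D2 acceptor, ex 340, em 617/671 nm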
SMARCA2 act conf = SMARCA2 activation, confirmation screen | activation, % at 9.1 µM | shares compounds with SMARCA2 act | actives 30% (n = 3,500) | MG213 cells, MMTV-luciferase with dexamethasone, luminescence, overnight; MG213 cells expressing E1A, Rb sequestered; DMSO wells 0%, reference activator 100% | AID 652260;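 active means activation above its plate's cutoff, the mean activation of tested wells plus 3 SD, cut at about 7.9% in these data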
GAL4-VP16 Luc = counter-screen for SMARCA2 activators: GAL4-VP16 luciferase reporter activation. shares compounds with SMARCA2 act. HEK293 GAL4-VP16 pG5luc reporter, luciferase luminescence; scaled: DMSO wells 0%, SAHA wells 100%. activation, % at 9.1 µM. actives 41% (n = 3,500). AID 686939;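 active means activation above the solvent-only control well mean plus 3 SD, averaged across control plates, cut at about 5.2% in these data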
Numbers stand for hits; - = inactive; . = not tested or not shown.

SMILES | SMARCA2 act | GalR3 antag | NR2E3 ag-1 | NR2F2 inh | NR2E3 ag-2 | SMARCA2 act conf | GAL4-VP16 Luc
COc1cccc(-c2cc(C(=O)NCc3ccco3)no2)c1 | 8.4 | - | - | - | - | - | 11
Cn1nnc(-c2ccc(OCc3ccccc3F)cc2)n1 | 11 | - | - | - | - | - | 13
COc1cc(CN(C(=S)NCC(=O)NC2CC2)C2CCCC2)cc(OC)c1OC | 9.6 | - | - | - | - | - | -
COP(=O)(OC)C(NC(=O)OCc1ccccc1)C(C)C (stereo not drawn) | - | . | . | - | . | . | .
CCCC[C@H]1C2CC(OC(=O)Nc3ccc4c(c3)OCO4)C(C2)[C@H]2CCCCN21 (stereo partly drawn) | - | . | . | - | . | . | .
CCCOc1ccc(-c2cc3onc(-c4ccccc4)c3c(=O)n2C)cc1 | - | - | - | - | . | . | .
COc1ccc(NC(=O)C2CCN(S(=O)(=O)c3ccc(N4CCCC4=O)cc3)CC2)c(OC)c1 | - | - | - | - | - | . | .
COC(=O)c1ccc(CN2CCCC(C(=O)Nc3ccc(-c4ccn[nH]4)cc3)C2)cc1 (stereo not drawn) | - | - | - | - | - | . | .
COc1ccc2[nH]c(=O)c(C(c3nnnn3C(C)(C)C)N(Cc3ccco3)CC3CCCO3)cc2c1 (stereo not drawn) | 11.6 | - | - | - | - | - | -
O=C(NCc1ccco1)c1cc(-c2cccc(Cl)c2)on1 | - | - | - | - | - | . | .
Cc1onc(-c2c(F)cccc2Cl)c1C(=O)NC(=S)NC1CCS(=O)(=O)C1 (stereo not drawn) | 15 | - | - | - | - | - | -
Cc1[nH]nc2c1C(c1cccc(C(F)(F)F)c1)N(Cc1ccccc1)C2=O (stereo not drawn) | - | - | . | - | . | . | .
CCN(CC)c1ccc(C=NNC(=O)Cc2cc(=O)[nH][nH]2)c(O)c1 | - | . | . | - | . | . | .
O=C(c1ccco1)N1CCc2ccccc21 | 8.5 | - | - | - | - | - | -
CN1C2CCCC1CC(NC(=O)c1nn(C)c3ccccc13)C2 (stereo not drawn) | - | . | . | - | . | . | .
CCOC(=O)CSc1cccc2cccnc12 | 9.4 | - | - | - | - | - | -
CCOc1ccc(C(=O)N/N=C/c2ccc(SC)cc2)cc1 | - | - | - | - | - | . | .
CN(C)c1ccc(-c2ccc3c(=O)c4ccccc4n(C)c3c2)cn1 | 8.5 | - | - | - | - | 9.8 | 11
Cc1oncc1C(=O)Nc1ccc2ccccc2c1 | 9.1 | - | - | - | . | 9.3 | -
O=C(CSc1nc2ccccc2n1Cc1ccccc1Cl)NN=C/C(Br)=C/c1ccccc1 | - | . | . | - | . | . | .
COc1ccccc1NC(CC(=O)c1ccccc1)C(=O)OCC(=O)c1ccc(F)cc1 (stereo not drawn) | 10.0 | - | - | - | - | 8.6 | 15.0
Nc1ccnc(Oc2ccc(F)cc2)c1 | 18 | - | - | - | - | - | -
CN(C)CCNC(=O)c1cccc2nc3cccc(F)c3nc12 | 52 | - | - | - | . | 194 | 14
CCCCNC(=O)CSc1nc(CCC)nc2ccccc12 | - | - | - | - | - | . | .
COc1ccc(C#Cc2c(-c3ccccc3OC)oc3ccccc23)cc1 | - | - | . | - | . | . | .
SMILES | SMARCA2 act | GalR3 antag | NR2E3 ag-1 | NR2F2 inh | NR2E3 ag-2 | SMARCA2 act conf | GAL4-VP16 Luc
O=C(O)c1ccccc1C(=O)NNc1cccc(Cl)n1 | 8.6 | - | - | - | - | - | -
COC(=O)[C@]1(CNC(C)=O)CC(=O)N(C)[C@@H]1c1ccccc1 | - | . | . | - | . | . | .
Cc1nc(N)sc1-c1csc(Nc2ncccn2)n1 | 56 | - | - | - | . | 106 | 13
CN(Cc1ccccc1)S(=O)(=O)c1ccc2[nH]c(=O)ccc2c1 | 8.7 | . | - | - | - | - | -
COC(=O)c1ccc2[nH]c(C(C)(C)O)c(C)c2c1 | 8.2 | - | - | - | - | - | -
Nc1ccc2nc(COc3ccccc3)[nH]c2c1 | 12 | - | - | - | - | - | -
CN(C)CCNC(=O)c1cccc2ccc(-c3ccc(-c4ccccc4)cc3)nc12 | 8.6 | - | - | - | . | 24 | -
